This is a sample that favours compounds with a hit; in the whole collection about 6.8% have one here.
HCV core dimer: HCV core protein dimerization inhibition; TR-FRET GST/Flag-core106 dimerization, 1536-well; inhibition, % at 5 µM; 300,000 tested, 0.33% active;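 active means inhibition above the mean of all tested compounds plus 3 SD, set per screening campaign, cut at about 45% in these data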
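System: GST-tagged and Flag-tagged HCV core protein residues 1-106 / Input: core106 proteins, GST 13.5 nM and Flag 17 nM / Buffer or medium: KF-containing HEPES buffer, pH 7.45, DTT, CHAPS, BSA / Probe or stimulus: Eu-anti-GST and XL665-anti-Flag labelled anti-tag antibodies / Schedule: 4 h, 22.5 °C incubation / Technique: TR-FRET 671 and 617 nm emission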
HSF1 activator: increases HSF-1 driven luciferase reporter signal; NIH3T3-HGL HSF-1 luciferase reporter, MG132, 8 h; 100% = twice DMSO control signal; activation, % at 9 µM; 300,000 tested, 1.7% active; AID 504408;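 active means mean replicate activation of at least 50% with a set share of replicates each reaching 50%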;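 further: 0% = median of the neutral control wells and 100% = twice that signal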
AI-2 QS mod: modulators of Vibrio harveyi AI-2 quorum sensing system; AID 2094; 300,000 tested, 0.4% active; Vibrio harveyi JMH597 AI-2 luminescence/OD600 ratio, 9 h; hits give low values; strain lacks LuxN and CqsS sensors; 0 = neutral-control median; activity change, % at 7.5 µM; in the data active means activity change below about -75%, passing the limit was not always enough;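 further: luminescence divided by OD600 gain over 9 h not by final OD600 alone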
ALR inh: human ALR oxidase inhibition via reduced H2O2; P55789; purified ALR, DTT oxidation, H2O2 HRP-luminol luminescence; inhibition, % (concentration not given with the values); 290,000 tested, 3.8% active; AID 485317;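 active means mean replicate inhibition above about 79%, with every replicate also reaching it, limit read from the data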
PHOSPHO1 inh: PHOSPHO1 (human) inhibition. Q8TCT1. recombinant PHOSPHO1, absorbance phosphatase assay. inhibition, % at 13.3 µM. 290,000 tested, 1.1% active. AID 1565; in the data active means inhibition above about 60%
Target sequence (Q8TCT1 whole entry, looked up): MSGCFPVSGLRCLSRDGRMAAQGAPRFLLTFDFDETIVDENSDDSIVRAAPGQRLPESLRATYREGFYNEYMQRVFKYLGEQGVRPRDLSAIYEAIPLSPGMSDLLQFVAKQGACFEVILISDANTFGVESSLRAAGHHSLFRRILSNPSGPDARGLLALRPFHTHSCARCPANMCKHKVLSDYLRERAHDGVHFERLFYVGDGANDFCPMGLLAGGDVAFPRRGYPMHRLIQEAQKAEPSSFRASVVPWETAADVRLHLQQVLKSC
HSF1 inh: HSF1 inhibition. NIH3T3-HGL HSE-luciferase, MG132-induced, luminescence 8 h; hits give low values. activity change, negative = inhibition, % at 7.5 µM (by protocol). 300,000 tested, 0.77% active. AID 2098;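 active means more than half of replicate wells show activity change below -50%, luminescence cut by over half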;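 further: luciferase reports HSF-1 transcriptional activity via heat shock element; 0% = median of DMSO wells and -100% = zero luminescence signal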
Numbers without * were called inactive; nt = no result given; ! = not active in a repeat.

SMILES	HCV core dimer	HSF1 activator	AI-2 QS mod	ALR inh	PHOSPHO1 inh	HSF1 inh
CCN(CC)c1ccc(NC(=O)c2c(C)noc2C)cc1	-17	0	19	98*	-50	-1
CCN(CC)CCn1c2c(c(SCC(=O)Nc3cc(OC)cc(OC)c3)nc1=O)CCC2	2	23	16	96*	nt	10
C=CCn1c(NC(=O)c2ccc(Br)o2)c(C(=O)OCC)sc1=S	-6	33	24	8	85*	3
O=C(Nc1ccc2c(c1)OCCO2)NC1(C(F)(F)F)Oc2ccccc2O1	2	-72	19	-1	-5	-67*
c1ccc(Cn2cc(CN3CCCO3)c(-c3ccc4c(c3)OCO4)n2)cc1	-1	35	4	0	22	25
CN1CCN(C(=O)c2ccc(Cn3cc(Cl)cn3)o2)CC1	3	64*	7	-3	32	15
CCOc1cc(/C=C2\C(=N)N3N=C(C)SC3=NC2=O)ccc1OCCOc1cccc(OC)c1	18	22	7	-6	-29	7
O=S(=O)(c1cccc(-c2csc(-c3ccccc3)n2)c1)N1CCOCC1	9	30	12	98*	-8	12
CCN(C(=O)c1ccc2c(c1)OCO2)C12CC3CC(CC(C3)C1)C2	nt	nt	nt	-1	nt	nt
CCN(CC)C(=O)CSc1nc2c(sc(=S)n2-c2ccccc2)c(=O)n1Cc1ccco1	5	67*	13	61	28	43
CC(C)(C)c1ccc(C(=O)NC(=S)NNC(=O)COc2ccccc2)cc1	9	3	150	99*	-5	11
CC(C)C1C(C#N)=C(N)SC(N)=C1C#N	6	6	22	22	73*	1
CC(=O)Nc1ccc(N2CCOCC2)c(Cl)c1	-2	2	16	2	50	-8
Cc1ccc(CNC(=O)COc2ccc(S(=O)(=O)N3CCCC3)cc2)cc1	7	7	-2	nt	35	3
Cc1ccccc1-c1nc(CN2CCC(C(=O)N3CCN(c4ccccn4)CC3)CC2)c(C)o1	3	5	22	-12	-4	2
Cn1c(N2CCOCC2)nc(-c2ccccc2)c1-c1ccccc1	-8	-77	18	99*	-12	-71*
Oc1ccc(C2=NNC(=NCc3ccc4c(c3)OCO4)SC2)c(O)c1	8	11	-9	95*	14	3
CN(C)c1ccc(/C=N\NC(=O)CC#N)cc1	-6	-4	20	67	-20	0
O=C(Oc1ccc2c(c1)OCO2)c1cc2c(s1)CCC2	87*	81*	16	nt	9	33
C/C(=N\NC(=O)CCc1ccc(S(=O)(=O)N2CCOCC2)cc1)c1ccc(Br)cc1	0	61*	0	-3	36	23
CC/C(=C(\c1ccccc1)c1ccc(OCCN(C)C)cc1)c1ccccc1	-16	-3	19	-14	nt	-2
O=c1[nH]c(=O)c2nnc(N/N=C/c3ccccc3F)nc2[nH]1	3	-6	9	16	3	-13
CCn1c(CSc2nc3ccccc3s2)nnc1SCC(=O)c1ccc(O)c(O)c1	23	26	30	98*	86*	0
Cc1cc(C(=O)Nc2nc3c(s2)CCCC3)no1	-3	32	25	96*	-25	12
Cc1ccc(C(=O)CSc2nnc(-c3ccc4[nH]c(C)c(C)c4c3)o2)cc1C	18	nt	10	-14	74*	nt
SMILES	HCV core dimer	HSF1 activator	AI-2 QS mod	ALR inh	PHOSPHO1 inh	HSF1 inh
CCNC(=O)Nc1nc2ccccc2s1	1	40	7	0	-4	23
Cc1ccc(S(=O)(=O)Nc2cccc3ncccc23)s1	5	108*	25	-12	-9	132
O=C(NCCc1ccccc1)C1CCCN(c2ncnc3c2nc2n3CCCCC2)C1 (stereo not drawn)	-10	-6	4	-2	56	-9
O=C(CSc1nnc(CNC(=O)c2ccccc2F)o1)c1ccc(Cl)cc1	1	11	21	99*	17	5
COc1cc(/C=C/C(=O)OCC(=O)NCCC2=CCCCC2)ccc1O	-1	16	12	99*	8	11
O=C(Nc1cccc(C(=O)Nc2cccc(Br)c2)c1)c1ccccc1	23	7	9	2	36	10
